ChEMBL document CHEMBL3085696, “Aurora isoform selectivity: design and synthesis of imidazo[4,5-b]pyridine derivatives as highly selective inhibitors of Aurora-A kinase in cells” (J Med Chem, 2013)

Experiments:
Aurora kinase A = Aurora kinase A (Homo sapiens, UniProt O14965, R220K); experiment: Inhibition of autophosphorylation of aurora-A R220K mutant at T288 in human HCT116 cells after 2 hrs; format: cell-based, HCT-116
Method in brief: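 Cells transfected with N-terminal Myc-tagged Aurora-A (wild type or T217E, L215R or R220K mutant, made by Quikchange mutagenesis), then exposed to a range of inhibitor concentrations for 2 h. Lysed in LDS sample buffer, sonicated, boiled, run on LDS-PAGE and blotted to nitrocellulose. Probed with anti-P-T288 (Aurora-A autophosphorylation) and anti-P-histone H3 S10 (Aurora-B substrate) antibodies. Blots quantified and IC50 fitted.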

[1] = target: T1, Receptor-type tyrosine-protein kinase FLT3 (Homo sapiens, UniProt P36888); experiment: Inhibition of FLT3 (unknown origin) at 1 uM
T1 sequence (P36888 whole entry): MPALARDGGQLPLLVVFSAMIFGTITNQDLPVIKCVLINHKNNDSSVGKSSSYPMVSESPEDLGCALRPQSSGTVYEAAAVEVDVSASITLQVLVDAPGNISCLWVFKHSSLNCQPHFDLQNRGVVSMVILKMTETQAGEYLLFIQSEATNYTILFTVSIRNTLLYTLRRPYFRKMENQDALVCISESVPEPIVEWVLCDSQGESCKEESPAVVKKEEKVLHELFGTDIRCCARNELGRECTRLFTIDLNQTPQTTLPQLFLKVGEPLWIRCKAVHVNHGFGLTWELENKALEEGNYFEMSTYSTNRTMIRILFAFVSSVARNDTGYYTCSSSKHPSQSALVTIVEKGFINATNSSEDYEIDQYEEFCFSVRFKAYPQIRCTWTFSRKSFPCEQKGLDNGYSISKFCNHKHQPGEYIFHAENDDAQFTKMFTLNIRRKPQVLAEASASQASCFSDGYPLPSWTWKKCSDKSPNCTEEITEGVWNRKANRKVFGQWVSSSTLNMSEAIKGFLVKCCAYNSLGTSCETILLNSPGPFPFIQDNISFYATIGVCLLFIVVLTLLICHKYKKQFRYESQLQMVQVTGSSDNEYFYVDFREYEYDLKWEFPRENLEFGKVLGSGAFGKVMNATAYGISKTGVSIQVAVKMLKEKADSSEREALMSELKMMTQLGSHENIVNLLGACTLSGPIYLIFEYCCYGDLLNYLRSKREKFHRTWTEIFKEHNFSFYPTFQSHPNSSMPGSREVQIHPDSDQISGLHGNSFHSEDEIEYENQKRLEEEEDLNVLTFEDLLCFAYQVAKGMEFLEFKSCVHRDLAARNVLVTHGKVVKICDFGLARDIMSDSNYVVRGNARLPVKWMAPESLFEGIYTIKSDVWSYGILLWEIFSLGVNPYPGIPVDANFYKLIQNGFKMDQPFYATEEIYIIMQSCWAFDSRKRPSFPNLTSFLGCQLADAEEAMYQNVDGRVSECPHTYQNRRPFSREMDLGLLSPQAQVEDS
Method in brief: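 Single-concentration (1 μM) profiling within a 110-kinase selectivity panel; activity expressed as percent inhibition of each kinase.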

Mus musculus = experiment: Oral bioavailability in Balb/C mouse at 5 mg/kg; format: ADME, organism-based; conditions: in vivo
Method in brief: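 Female Balb/C mice given 5 mg/kg po or iv in 10% DMSO/5% Tween 20 in saline. Terminal cardiac-puncture plasma taken at 5, 15, 30 min and 1, 2, 4, 6, 24 h. Methanol precipitation with olomoucine internal standard. Analysis by LC/MS (ESI+ MRM).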

Chain of Aurora kinase A (O14965 whole entry I57V/R220K): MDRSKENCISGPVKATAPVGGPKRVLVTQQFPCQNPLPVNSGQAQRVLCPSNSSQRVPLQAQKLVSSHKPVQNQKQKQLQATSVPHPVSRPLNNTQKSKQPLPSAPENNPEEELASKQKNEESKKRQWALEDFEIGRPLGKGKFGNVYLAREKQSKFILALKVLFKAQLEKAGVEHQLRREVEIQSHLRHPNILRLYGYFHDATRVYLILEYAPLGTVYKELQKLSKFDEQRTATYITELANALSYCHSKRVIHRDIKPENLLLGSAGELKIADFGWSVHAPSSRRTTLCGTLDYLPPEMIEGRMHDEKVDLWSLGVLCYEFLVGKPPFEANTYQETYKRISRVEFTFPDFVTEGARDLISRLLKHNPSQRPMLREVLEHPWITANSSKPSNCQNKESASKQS

Cc1nn(C)cc1-c1nc2c(Oc3ccc(C(=O)Nc4ccccc4)cc3)c(Cl)cnc2[nH]1
IC50 (Aurora kinase A): 27 nM | IC50 [1]: 162 nM | F (Mus musculus): 100%
